{
  "source": "ChEMBL document CHEMBL1129372",
  "about": "“Cyclopent[a]anthraquinones as DNA intercalating agents with covalent bond formation potential: synthesis and biological activity” (J Med Chem, 1996)",
  "key": {"833K": {"test_system": "833K", "assay": "Inhibition of cell growth was studied in human teratocarcinoma (833K).", "format": "functional, cell-based", "in_short": "(§1)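 Monolayer solid-tumor cells were assayed by SRB protein staining using six to seven concentrations. IC50 is the concentration reducing cell density to 50% of control, derived by median-effect plot.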"}, "DC3F": {"test_system": "DC3F", "assay": "Inhibition of cell growth was studied in chinese hamster lung cells (DC-3F)", "format": "functional, cell-based", "details": "Cricetulus griseus", "in_short": "as §1"}, "DC3F/AD-II": {"test_system": "DC3F/AD-II", "assay": "Inhibition of cell growth was studied in chinese hamster lung cells resistant to actinomycin D (DC-3F/AD-II).", "format": "functional, cell-based", "details": "Cricetulus griseus", "in_short": "as §1"}, "HL-60": {"test_system": "HL-60", "assay": "Inhibition of cell growth was studied in human promyelocytic leukemic (HL-60) cells.", "format": "functional, cell-based", "in_short": "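HL-60 cells were exposed for 72 h and read by XTT-tetrazolium microculture assay: PMS-XTT incubation for 6 h at 37 °C, absorbance at 450 and 630 nm. Six to seven concentrations were tested. IC50 was derived by median-effect plot.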"}, "Mus musculus [1]": {"test_system": "Mus musculus", "assay": "Anti cancer activity was tested on day 14, in mice bearing Lewis lung adenocarcinoma by injecting 0.8 mg/kg dose of compound intraperitoneally and average tumor volume was calculated.", "format": "functional", "details": "route intraperitoneal", "in_short": "(§2)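 BDF1 mice given Lewis lung carcinoma subcutaneously (footnote: 4 × 10⁶ cells; methods: 0.2 mL brei). Dosing was ip once daily for 5 days, starting day 3 after inoculation, with drug in DMSO. Controls received DMSO alone: four control mice and three mice per dose. Body weight change, mortality and tumor volume were recorded on days 7, 10 and 14. Tumor volume is given as T/C.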"}, "Mus musculus [2]": {"test_system": "Mus musculus", "assay": "Anti cancer activity was tested on day 7, in mice bearing Lewis lung adenocarcinoma by injecting 0.4 mg/kg dose of compound intraperitoneally and average tumor volume was calculated.", "format": "functional", "details": "route intraperitoneal", "in_short": "as §2"}, "Mus musculus [3]": {"test_system": "Mus musculus", "assay": "Anti cancer activity was tested on day10, in mice bearing Lewis lung adenocarcinoma by injecting 0.4 mg/kg dose of compound intraperitoneally and average tumor volume was calculated.", "format": "functional", "details": "route intraperitoneal", "in_short": "as §2"}, "Mus musculus [4]": {"test_system": "Mus musculus", "assay": "Anti cancer activity was tested on day10, in mice bearing Lewis lung adenocarcinoma by injecting 0.8 mg/kg dose of compound intraperitoneally and average tumor volume was calculated.", "format": "functional", "details": "route intraperitoneal", "in_short": "as §2"}, "Mus musculus [5]": {"test_system": "Mus musculus", "assay": "Anti cancer activity was tested on day 14, in mice bearing Lewis lung adenocarcinoma by injecting 0.4 mg/kg dose of compound intraperitoneally and a. average […] was reported.", "format": "functional", "details": "route intraperitoneal", "in_short": "as §2"}, "Mus musculus [6]": {"test_system": "Mus musculus", "assay": "Anti cancer activity was tested on day10, in mice bearing Lewis lung adenocarcinoma by injecting 0.8 mg/kg dose of compound intraperitoneally and average weight change was reported.", "format": "functional", "details": "route intraperitoneal", "in_short": "as §2"}, "Mus musculus [7]": {"test_system": "Mus musculus", "assay": "Anti cancer activity was tested on day 14, in mice bearing Lewis lung adenocarcinoma by injecting 0.8 mg/kg dose of compound intraperitoneally and average weight change was reported.", "format": "functional", "details": "route intraperitoneal", "in_short": "as §2"}, "Mus musculus [8]": {"test_system": "Mus musculus", "assay": "(§3) Anti cancer activity was tested on day10, in mice bearing Lewis lung adenocarcinoma by injecting 0.4 mg/kg dose of compound intraperitoneally and average weight change was reported.", "format": "functional", "details": "route intraperitoneal", "in_short": "as §2"}, "SK-BR-3": {"test_system": "SK-BR-3", "assay": "Inhibition of cell growth was studied in human mammary adenocarcinoma (SKBR-3).", "format": "functional, cell-based", "in_short": "as §1"}, "Mus musculus [9]": {"test_system": "Mus musculus", "assay": "Anti cancer activity was tested on day 7, in mice bearing Lewis lung adenocarcinoma by injecting 2.0 mg/kg dose of compound intraperitoneally and average tumor volume was calculated.", "format": "functional", "details": "route intraperitoneal", "in_short": "(§4)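 Lewis lung carcinoma was implanted subcutaneously in BDF₁ mice at 4 × 10⁶ cells. Starting day 3, drug in DMSO was given ip once daily for 5 days; untreated controls received DMSO alone. Groups were four control mice and three mice per dose. Body weight change and average tumor volume (T/C) were recorded on days 7, 10 and 14 after treatment began.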"}, "Mus musculus [10]": {"test_system": "Mus musculus", "assay": "Anti cancer activity was tested on day 14, in mice bearing Lewis lung adenocarcinoma by injecting 0.4 mg/kg dose of compound intraperitoneally and average […] was reported.", "format": "functional", "details": "route intraperitoneal", "in_short": "as §4"}, "Mus musculus [11]": {"test_system": "Mus musculus", "assay": "as §3", "format": "functional", "details": "route intraperitoneal", "in_short": "as §4", "remark": "listed apart in the source"}, "Mus musculus [12]": {"test_system": "Mus musculus", "assay": "Anti cancer activity was tested on day 7, in mice bearing Lewis lung adenocarcinoma by injecting 2.0 mg/kg dose of compound intraperitoneally and average weight change was reported.", "format": "functional", "details": "route intraperitoneal", "in_short": "as §4"}},
  "note": "Values joined by “and” are separate entries in the source; they are usually repeats but may differ in a detail not shown here. Identical values can stand only once.",
  "data": [
    {"smiles": "CNC(=O)OCc1cc2c(c3c1C1NC1C3)C(=O)c1ccccc1C2=O", "note": "(configuration not stated)", "values": [
      {"measurement": "IC50", "setting": "833K", "value": 23.9, "unit": "µM"},
      {"measurement": "IC50", "setting": "DC3F", "value": 10.4, "unit": "µM"},
      {"measurement": "IC50", "setting": "DC3F/AD-II", "value": 3.6, "unit": "µM"},
      {"measurement": "IC50", "setting": "HL-60", "value": 6.03, "unit": "µM"},
      {"measurement": "Average tumor volume", "setting": "Mus musculus [1]", "value": 0.496, "unit": "T/C"},
      {"measurement": "Tumor volume treated/control ratio (T/C)", "setting": "Mus musculus [2]", "value": "1.011 T/C and 0.529 T/C"},
      {"measurement": "Average tumor volume", "setting": "Mus musculus [3]", "value": 0.303, "unit": "T/C"},
      {"measurement": "Average tumor volume", "setting": "Mus musculus [4]", "value": 0.205, "unit": "T/C"},
      {"measurement": "Average tumor volume", "setting": "Mus musculus [5]", "value": 0.529, "unit": "T/C"},
      {"measurement": "Average weight change", "setting": "Mus musculus [5]", "value": 2, "unit": "mg/kg"},
      {"measurement": "Average weight change", "setting": "Mus musculus [6]", "value": -0.4, "unit": "g"},
      {"measurement": "Average weight change", "setting": "Mus musculus [7]", "value": 0.5, "unit": "g"},
      {"measurement": "Average weight change", "setting": "Mus musculus [8]", "value": -0.2, "unit": "mg/kg"},
      {"measurement": "IC50", "setting": "SK-BR-3", "value": 19.9, "unit": "µM"}
    ]},
    {"smiles": "NC(=O)OCc1cc2c(c3c1CCC3)C(=O)c1ccccc1C2=O", "values": [
      {"measurement": "IC50", "setting": "HL-60", "value": 123, "unit": "µM"}
    ]},
    {"smiles": "CNC(=O)OCc1cc2c(c3c1CCC3)C(=O)c1ccccc1C2=O", "values": [
      {"measurement": "IC50", "setting": "HL-60", "value": 274, "unit": "µM"}
    ]},
    {"smiles": "CO[C@@]12[C@H](COC(N)=O)C3=C(C(=O)C(C)=C(N)C3=O)N1C[C@@H]1N[C@@H]12", "note": "[MITOMYCIN]", "values": [
      {"measurement": "IC50", "setting": "833K", "value": 0.328, "unit": "µM"},
      {"measurement": "IC50", "setting": "DC3F", "value": 0.082, "unit": "µM"},
      {"measurement": "IC50", "setting": "DC3F/AD-II", "value": 0.11, "unit": "µM"},
      {"measurement": "IC50", "setting": "HL-60", "value": 0.05, "unit": "µM"},
      {"measurement": "Average tumor volume", "setting": "Mus musculus [1]", "value": 0.437, "unit": "T/C"},
      {"measurement": "Tumor volume treated/control ratio (T/C)", "setting": "Mus musculus [2]", "value": "0.49 T/C and 0.356 T/C"},
      {"measurement": "Average tumor volume", "setting": "Mus musculus [9]", "value": 0.169, "unit": "T/C"},
      {"measurement": "Average tumor volume", "setting": "Mus musculus [3]", "value": 0.411, "unit": "T/C"},
      {"measurement": "Average tumor volume", "setting": "Mus musculus [4]", "value": 0.363, "unit": "T/C"},
      {"measurement": "Average tumor volume", "setting": "Mus musculus [10]", "value": 0.515, "unit": "T/C"},
      {"measurement": "Average weight change", "setting": "Mus musculus [10]", "value": 0.6, "unit": "g"},
      {"measurement": "Average weight change", "setting": "Mus musculus [11]", "value": -1.2, "unit": "g"},
      {"measurement": "Average weight change", "setting": "Mus musculus [6]", "value": -1.8, "unit": "g"},
      {"measurement": "Average weight change", "setting": "Mus musculus [7]", "value": 0.2, "unit": "g"},
      {"measurement": "Average weight change", "setting": "Mus musculus [12]", "value": -2.7, "unit": "g"},
      {"measurement": "IC50", "setting": "SK-BR-3", "value": 0.993, "unit": "µM"}
    ]}
  ]
}
